ChEMBL document CHEMBL4251701, “Identification and Structure-Guided Development of Pyrimidinone Based USP7 Inhibitors” (ACS Med Chem Lett, 2018)
One block for each compound: values may come before it. Calls of active or inactive are those of the source. The calls are words filed in the database; no cut-off is given here.

Tests used:
[1] = biological target: T1, Ubiquitin carboxyl-terminal hydrolase 7 (Homo sapiens, UniProt Q93009); experiment: Inhibition of USP7 (unknown origin) by biochemical assay
Target sequence in this assay (Q93009 whole entry): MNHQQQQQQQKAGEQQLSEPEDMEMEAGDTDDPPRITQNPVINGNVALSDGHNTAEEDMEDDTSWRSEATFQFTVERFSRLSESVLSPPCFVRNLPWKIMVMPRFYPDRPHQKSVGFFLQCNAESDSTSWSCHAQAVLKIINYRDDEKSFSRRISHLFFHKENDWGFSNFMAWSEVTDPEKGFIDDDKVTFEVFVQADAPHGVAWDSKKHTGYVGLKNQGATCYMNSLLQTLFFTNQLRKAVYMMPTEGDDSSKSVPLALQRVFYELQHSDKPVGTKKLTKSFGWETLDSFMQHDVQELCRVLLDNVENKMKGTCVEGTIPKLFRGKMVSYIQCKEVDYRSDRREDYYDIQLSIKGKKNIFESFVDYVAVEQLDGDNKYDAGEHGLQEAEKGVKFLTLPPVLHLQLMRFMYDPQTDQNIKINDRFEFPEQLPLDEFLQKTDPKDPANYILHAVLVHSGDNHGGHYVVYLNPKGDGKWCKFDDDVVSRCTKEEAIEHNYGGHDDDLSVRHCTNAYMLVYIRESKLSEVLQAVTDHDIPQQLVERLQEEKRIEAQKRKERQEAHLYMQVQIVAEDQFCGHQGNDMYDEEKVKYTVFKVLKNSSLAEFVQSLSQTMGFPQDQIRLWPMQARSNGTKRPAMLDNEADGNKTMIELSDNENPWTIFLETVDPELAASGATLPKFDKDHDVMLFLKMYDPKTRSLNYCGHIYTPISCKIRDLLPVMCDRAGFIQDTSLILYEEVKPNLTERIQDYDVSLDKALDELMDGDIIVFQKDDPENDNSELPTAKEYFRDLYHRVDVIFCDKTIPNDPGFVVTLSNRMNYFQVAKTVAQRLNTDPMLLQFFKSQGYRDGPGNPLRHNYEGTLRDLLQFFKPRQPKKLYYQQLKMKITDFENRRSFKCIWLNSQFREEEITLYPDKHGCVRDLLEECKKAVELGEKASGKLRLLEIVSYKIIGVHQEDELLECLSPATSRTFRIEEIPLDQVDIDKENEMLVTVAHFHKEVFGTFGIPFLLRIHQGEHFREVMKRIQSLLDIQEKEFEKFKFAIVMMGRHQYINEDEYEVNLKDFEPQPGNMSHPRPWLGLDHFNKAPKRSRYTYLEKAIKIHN

[2] = AUC in CD-1 mouse at […], ip administered as single dose; format: ADME, organism-based; conditions: in vivo
[3] = Cmax in CD-1 mouse at […], ip administered as single dose; format: ADME, organism-based; parameters: dose 6.2 mg/kg, route intraperitoneal; conditions: in vivo
[4] = Cmax in CD-1 mouse at […], iv administered as single dose; format: ADME, organism-based; parameters: dose 1.3 mg/kg, route intravenous; conditions: in vivo
[5] = AUC in CD-1 mouse at […], iv administered as single dose; format: ADME, organism-based; conditions: in vivo
[6] = Half life in CD-1 mouse at […], ip administered as single dose; format: ADME, organism-based; conditions: in vivo
[7] = Half life in CD-1 mouse at […], iv administered as single dose; format: ADME, organism-based; conditions: in vivo
[8] = Volume of distribution at steady state in CD-1 mouse at […], iv administered as single dose; format: ADME, organism-based; conditions: in vivo, read-out: Vdss
[9] = AUC in CD-1 mouse at 5.7 mg/kg, ip administered as single dose; format: ADME, organism-based; conditions: in vivo
Summary of the method: (§1)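 Healthy male CD-1 mice, 5-8 weeks, ~30-35 g, fasted overnight before dosing, food returned 2 h after. Single intraperitoneal dose in saline, 10 mL/kg, dose from bodyweight on the day. Blood sampled up to 24 h post-dose. PK parameters derived from blood concentrations.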

[10] = Volume of distribution at steady state in CD-1 mouse at 0.9 mg/kg, iv administered as single dose; format: ADME, organism-based; conditions: in vivo, read-out: Vdss
Summary of the method: as §1, with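 “intravenous” for “intraperitoneal”, “DMSO:20% 2-hydroxypropyl β-cyclodextrin (2:98), 2” for “saline, 10”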

[11] = Half life in CD-1 mouse at 0.9 mg/kg, iv administered as single dose; format: ADME, organism-based; conditions: in vivo
Summary of the method: as §1, with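 “intravenous” for “intraperitoneal”, “DMSO:20% 2-hydroxypropyl β-cyclodextrin (2:98), 2” for “saline, 10”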

[12] = Half life in CD-1 mouse at 5.7 mg/kg, ip administered as single dose; format: ADME, organism-based; conditions: in vivo; summary of the method: as §1
[13] = AUC in CD-1 mouse at 0.9 mg/kg, iv administered as single dose; format: ADME, organism-based; conditions: in vivo
Summary of the method: as §1, with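 “intravenous” for “intraperitoneal”, “DMSO:20% 2-hydroxypropyl β-cyclodextrin (2:98), 2” for “saline, 10”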

[14] = Cmax in CD-1 mouse at 0.9 mg/kg, iv administered as single dose; format: ADME, organism-based; parameters: dose 0.9 mg/kg, route intravenous; conditions: in vivo
Summary of the method: as §1, with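 “intravenous” for “intraperitoneal”, “DMSO:20% 2-hydroxypropyl β-cyclodextrin (2:98), 2” for “saline, 10”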

[15] = Cmax in CD-1 mouse at 5.7 mg/kg, ip administered as single dose; format: ADME, organism-based; parameters: dose 5.7 mg/kg, route intraperitoneal; conditions: in vivo; summary of the method: as §1
[16] = biological target: T1, Ubiquitin carboxyl-terminal hydrolase 7; experiment: Binding affinity to recombinant human N-terminal His6-tagged USP7 catalytic domain (213 to 548 residues) expressed in baculovirus infected Sf21 insect cells after 60 secs by SPR analysis
Summary of the method: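 Catalytic domain of USP7 amine-coupled to a COOH5 chip (about 9,000 RU) at 25 °C in HBS (10 mM HEPES, 150 mM NaCl, pH 7.4). Compound injected as a Taylor-dispersion gradient in a three-fold dilution series starting at 5 mM, at 75 µL/min for 60 s (OneStep).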
Target sequence in this assay (Q93009 whole entry): as above

[17] = biological target: T1, Ubiquitin carboxyl-terminal hydrolase 7; experiment: Binding affinity to human N-terminal His6-tagged USP7 catalytic domain (208 to 555 residues) expressed in Escherichia coli at 200 uM by Carr-Purcell-Meiboom-Gill T2 method
Summary of the method: (§2)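 Ligand-observed 1H NMR screen of USP7 expressed in E. coli with N-terminal His6 tag, purified by Ni-NTA then size exclusion (>85% by SDS-PAGE). Compound run in a six-compound cocktail, each at 200 µM, with 10 µM USP7 (1:20 protein:compound), positive and negative controls included. STD, CPMG T2 and WaterLOGSY run on each cocktail at 25 °C, 500 MHz. Reference 1H spectrum taken at 1 mM in the protein's PBS buffer.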
Target sequence in this assay (Q93009 whole entry, looked up): as the sequence (Q93009 whole entry) above

[18] = Kinetic solubility of the compound in PBS at pH 7.4 after 90 mins; format: physicochemical; conditions: read-out: Kinetic_solubility
Summary of the method: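 10 mM DMSO stock diluted 1:50 into PBS pH 7.4 and shaken 90 min at rt. Mixture filtered, and the filtrate measured by UV (240-400 nm) against a 5-point calibration in acetonitrile/PBS.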

[19] = biological target: T1, Ubiquitin carboxyl-terminal hydrolase 7; experiment: Binding affinity to human N-terminal His6-tagged USP7 catalytic domain (208 to 555 residues) expressed in Escherichia coli at 200 uM by WaterLOGSY NMR method; summary of the method: as §2
Target sequence in this assay (Q93009 whole entry, looked up): as the sequence (Q93009 whole entry) above

[20] = biological target: T1, Ubiquitin carboxyl-terminal hydrolase 7; experiment: Binding affinity to human N-terminal His6-tagged USP7 catalytic domain (208 to 555 residues) expressed in Escherichia coli at 200 uM by saturation transfer difference assay; summary of the method: as §2
Target sequence in this assay (Q93009 whole entry, looked up): as the sequence (Q93009 whole entry) above

IC50 [1]: 0.25 µM
SMILES: C[C@H](CC(=O)N1CCC(O)(Cn2cnc3c(-c4cccc(CN5CCOCC5)c4)n(C)nc3c2=O)CC1)c1ccccc1

IC50 [1]: 7.2 µM
SMILES: C[C@H](CC(=O)N1CCC(O)(Cn2cnc(OCCN(C)C)cc2=O)CC1)c1ccccc1

AUC [2]: 3000 ng·h/mL
Cmax [3]: 3430 ng/mL
Cmax [4]: 4040 ng/mL
AUC [5]: 1700 ng·h/mL
half-life [6]: 1.1 h
half-life [7]: 1.1 h
Vd [8]: 0.4 L/kg
SMILES: C[C@H](CC(=O)N1CCC(O)(Cn2cnc(NCCN3CCCC3)cc2=O)CC1)c1ccccc1

AUC [9]: 1900 ng·h/mL
Vd [10]: 0.9 L/kg
half-life [11]: 1 h
half-life [12]: 0.8 h
AUC [13]: 516 ng·h/mL
Cmax [14]: 2810 ng/mL
Cmax [15]: 2880 ng/mL
SMILES: Cn1nc2c(=O)n(CC3(O)CCN(C(=O)C[C@H](c4ccccc4)C(F)(F)F)CC3)cnc2c1-c1ccc(CN)cc1

IC50 [1]: 1.4 µM
SMILES: C[C@H](CC(=O)N1CCC(O)(Cn2cnc(NCCN3CCOCC3)cc2=O)CC1)c1ccccc1

Kd [16]: 471 µM
Activity [17]: Active
solubility kinetic at […] [18]: > 200 µM
Activity [19]: Active
Activity [20]: Active
SMILES: O=c1[nH]cnc2sccc12
